Results on 1 compound are retold here after ChEMBL document CHEMBL5678801, “A benzothiophene inhibitor of mitogen-activated protein kinase-activated protein kinase 2 inhibits tumor necrosis factor alpha production and has oral anti-inflammatory efficacy in acute and chronic models of inflammation” (J Pharmacol Exp Ther, 2010).

SMILES strings stand for the structures.

Series [1] concerns Rattus norvegicus. In words: Antiarthritic activity in chronic SCW-induced arthritis Lewis rat model assessed as inhibition of chronic paw swelling administered twice daily via oral gavage for 10 to 21 days. The note with it: time 10-21 day. It is filed as organism-based. The essentials:
(§1)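 Female Lewis rats (125-140 g) received a single i.p. streptococcal cell wall injection. Animals showing the acute phase were pooled, 4-8 per group over three experiments. Dosing was oral gavage b.i.d., days 10-21, in methylcellulose-Tween-20 vehicle. Hind paw volume was read by displacement plethysmometer on day 21, as % inhibition of swelling. Plasma was sampled up to 11 h after the last dose, 3 rats per dose. ED values came from fitted curves.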

A short description of series [2]: Antiinflammatory activity in human Whole blood cell assessed as inhibition of LPS induced TNF alpha production preincubated for 1 hr followed by LPS stimulation and measured after 16 hrs by MSD analysis. It is filed as functional, cell-based.
Series [3] has as its target MAP kinase-activated protein kinase 2 (Homo sapiens, UniProt P49137). In words: Binding affinity to recombinant N-terminal truncated MK2 (45 to 371 residues) (unknown origin) expressed in Escherichia coli assessed as inhibition constant measured after 15 mins by surface plasmon resonance spectroscopy analysis. In general terms: In SPR one partner is held on a chip, and binding of the other changes the refractive index at the surface.

Series [4] has as its target T1, Tyrosine-protein kinase Mer (Homo sapiens, UniProt Q12866).
T1 sequence (Q12866 whole entry): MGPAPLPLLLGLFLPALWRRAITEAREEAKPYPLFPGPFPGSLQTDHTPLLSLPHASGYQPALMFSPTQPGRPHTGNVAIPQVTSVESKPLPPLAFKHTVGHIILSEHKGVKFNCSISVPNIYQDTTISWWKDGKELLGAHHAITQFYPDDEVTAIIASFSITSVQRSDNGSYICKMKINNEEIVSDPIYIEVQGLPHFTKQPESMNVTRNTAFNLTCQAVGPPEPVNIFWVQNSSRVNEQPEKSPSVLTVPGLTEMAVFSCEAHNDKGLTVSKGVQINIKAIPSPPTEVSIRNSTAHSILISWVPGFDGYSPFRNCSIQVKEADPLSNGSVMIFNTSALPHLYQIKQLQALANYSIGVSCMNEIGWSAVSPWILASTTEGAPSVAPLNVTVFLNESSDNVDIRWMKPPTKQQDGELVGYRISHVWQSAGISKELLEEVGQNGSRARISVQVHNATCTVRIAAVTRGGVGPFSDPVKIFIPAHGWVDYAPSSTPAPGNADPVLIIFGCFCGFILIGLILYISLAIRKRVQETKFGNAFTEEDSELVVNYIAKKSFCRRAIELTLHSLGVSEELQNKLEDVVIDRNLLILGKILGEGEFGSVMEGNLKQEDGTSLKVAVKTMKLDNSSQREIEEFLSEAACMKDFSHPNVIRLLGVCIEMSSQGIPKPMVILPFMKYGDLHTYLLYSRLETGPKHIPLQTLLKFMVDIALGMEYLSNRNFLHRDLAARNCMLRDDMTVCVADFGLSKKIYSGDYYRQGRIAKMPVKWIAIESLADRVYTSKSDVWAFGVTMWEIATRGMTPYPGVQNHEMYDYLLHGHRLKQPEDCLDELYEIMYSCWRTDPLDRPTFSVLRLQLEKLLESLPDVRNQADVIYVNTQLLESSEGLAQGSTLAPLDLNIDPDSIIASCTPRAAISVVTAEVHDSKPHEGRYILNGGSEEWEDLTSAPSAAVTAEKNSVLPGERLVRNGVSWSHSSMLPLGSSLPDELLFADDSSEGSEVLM
In words: Inhibition of Mer (unknown origin). In a few lines:
(§2)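 Kinase panel: 200 kinases were first screened at 1 μM inhibitor for percent inhibition. Those above 50% inhibition were then titrated for IC50. MgATP was fixed at the Km(app) determined for each enzyme.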

The nature of series [5]: Inhibition of IL-8 production in LPS induced human PBMC cells preincubated with compound for 1 hr followed by LPS induction and measured after 16 hrs by MSD analysis. It is filed as functional, cell-based. The essentials: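 Human PBMCs were pretreated with compound for 1 h (<1% DMSO final), then stimulated with LPS 100 ng/ml at 37°C. Cytokines in culture media were read by MSD 4-plex: TNFα at 4 h; IL-1β, IL-6 and IL-8 at 16 h. Data are means ±S.E.M. of two independent experiments in duplicate, three donors. IC50 by 4-parameter nonlinear regression.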

A short description of series [6]: AUC in chronic SCW-induced arthritis Lewis rat model plasma at ED80 concentration. It is filed as ADME, cell-free. The essentials: as §1
The nature of series [7]: Antiinflammatory activity in human Whole blood cell assessed as inhibition of LPS induced IL-8 production preincubated for 1 hr followed by LPS stimulation and measured after 16 hrs by MSD analysis. Type of series: functional, cell-based. The essentials:
(§3)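 Human whole blood was stimulated ex vivo with LPS 100 ng/ml. Plasma cytokines were read by MSD 4-plex: TNFα at 4 h; IL-1β, IL-6 and IL-8 at 16 h. Data are means ±S.E.M. of two independent experiments in duplicate, three donors. IC50 by 4-parameter nonlinear regression.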

Series [8] has as its target Cyclin-dependent kinase 1/cyclin B1 (Homo sapiens, UniProt P06493). In words: Inhibition of CDK1/cycB (unknown origin). Type of series: protein-complex assay. In a few lines:
as §2

The nature of series [9]: Inhibition of TNF alpha production in LPS induced human PBMC cells preincubated with compound for 1 hr followed by LPS induction and measured after 16 hrs by MSD analysis. Type of series: functional, cell-based.
For series [10], the target named is MAP kinase-interacting serine/threonine-protein kinase 1 (Homo sapiens, UniProt Q9BUB5). In words: Inhibition of recombinant MNK1 (unknown origin) expressed in Escherichia coli using KKKALSRQLSVAA as substrate incubated for 1 hr followed by substrate addition in presence of ATP. In a few lines: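 Recombinant MAPKAP kinase was first activated with activated p38α (1:50 molar ratio) and 250 μM ATP for 1 hr at 30°C. Activity was then assayed at Km(app) MgATP by ion-exchange separation of 33P-labeled product peptide. IC50 was taken from duplicate experiments.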
MAP kinase-interacting serine/threonine-protein kinase 1, sequence (Q9BUB5 whole entry): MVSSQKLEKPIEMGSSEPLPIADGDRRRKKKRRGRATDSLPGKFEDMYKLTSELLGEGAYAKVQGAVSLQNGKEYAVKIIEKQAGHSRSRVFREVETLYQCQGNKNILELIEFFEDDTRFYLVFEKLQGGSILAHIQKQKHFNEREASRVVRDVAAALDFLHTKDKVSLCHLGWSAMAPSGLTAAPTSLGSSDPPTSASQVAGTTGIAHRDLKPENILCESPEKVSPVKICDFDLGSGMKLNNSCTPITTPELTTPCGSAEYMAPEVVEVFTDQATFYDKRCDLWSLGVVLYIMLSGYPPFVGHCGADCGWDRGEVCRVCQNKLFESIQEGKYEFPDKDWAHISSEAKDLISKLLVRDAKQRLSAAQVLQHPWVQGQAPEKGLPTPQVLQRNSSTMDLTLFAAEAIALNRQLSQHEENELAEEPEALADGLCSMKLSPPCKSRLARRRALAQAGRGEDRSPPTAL

Series [11] can be described thus: Half life in Sprague-Dawley rat measured upto 24 hrs by […] analysis. It is filed as ADME. The note with it: in vivo. In a few lines: (§4)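 Male Sprague-Dawley rats (275-300 g), carotid-catheterized and acclimated overnight. Dosing was i.v. at 1 mpk (n=2) in 70% saline/20% PEG-400/10% ethanol, or oral at 3 mpk (n=3) as a suspension in 0.5% HPMC/Tween. Plasma drug was measured by LC-MS/MS. Cmax and Tmax were read from individual profiles. t½ came from the terminal log-linear slope and AUC by the linear trapezoidal rule. CL = dose/AUC0-∞, Vdss = CL×MRT, F = dose-normalized AUC po/iv.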

A short description of series [12]: Inhibition of IL-1 beta production in LPS induced human Whole blood cell preincubated with compound for 1 hr followed by LPS induction and measured after 16 hrs. It is filed as functional, cell-based. In a few lines: as §3
The nature of series [13]: AUC (0 to infinity) in Sprague-Dawley rat at 3 mg/kg, po measured upto 24 hrs by […] analysis. The note with it: in vivo. Type of series: ADME, organism-based. The essentials:
as §4

Cyclin-dependent kinase 1/cyclin B1, sequence (P06493 whole entry): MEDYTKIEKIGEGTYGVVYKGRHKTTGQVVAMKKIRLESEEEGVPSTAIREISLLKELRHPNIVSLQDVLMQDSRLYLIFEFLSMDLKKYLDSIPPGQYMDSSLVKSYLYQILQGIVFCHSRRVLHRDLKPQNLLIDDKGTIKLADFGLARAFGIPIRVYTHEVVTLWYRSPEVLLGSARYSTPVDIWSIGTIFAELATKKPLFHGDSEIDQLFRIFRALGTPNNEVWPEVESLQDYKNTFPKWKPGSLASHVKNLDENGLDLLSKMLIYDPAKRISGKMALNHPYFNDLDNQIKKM
Cyclin-dependent kinase 1/cyclin B1, sequence (P14635 whole entry, further chain): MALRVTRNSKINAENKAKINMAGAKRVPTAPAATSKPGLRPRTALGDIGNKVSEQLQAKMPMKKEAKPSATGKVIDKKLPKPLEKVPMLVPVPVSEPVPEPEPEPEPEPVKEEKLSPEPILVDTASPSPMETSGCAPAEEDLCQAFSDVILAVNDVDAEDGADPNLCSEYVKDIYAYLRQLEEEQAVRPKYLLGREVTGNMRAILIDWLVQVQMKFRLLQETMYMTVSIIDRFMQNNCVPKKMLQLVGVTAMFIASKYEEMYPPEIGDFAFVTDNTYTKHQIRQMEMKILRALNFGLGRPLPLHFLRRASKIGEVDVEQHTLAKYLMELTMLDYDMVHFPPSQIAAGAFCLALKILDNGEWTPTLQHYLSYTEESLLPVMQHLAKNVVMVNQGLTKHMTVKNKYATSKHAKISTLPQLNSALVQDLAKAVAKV
MAP kinase-activated protein kinase 2, sequence (P49137 whole entry, the tested form may be a part): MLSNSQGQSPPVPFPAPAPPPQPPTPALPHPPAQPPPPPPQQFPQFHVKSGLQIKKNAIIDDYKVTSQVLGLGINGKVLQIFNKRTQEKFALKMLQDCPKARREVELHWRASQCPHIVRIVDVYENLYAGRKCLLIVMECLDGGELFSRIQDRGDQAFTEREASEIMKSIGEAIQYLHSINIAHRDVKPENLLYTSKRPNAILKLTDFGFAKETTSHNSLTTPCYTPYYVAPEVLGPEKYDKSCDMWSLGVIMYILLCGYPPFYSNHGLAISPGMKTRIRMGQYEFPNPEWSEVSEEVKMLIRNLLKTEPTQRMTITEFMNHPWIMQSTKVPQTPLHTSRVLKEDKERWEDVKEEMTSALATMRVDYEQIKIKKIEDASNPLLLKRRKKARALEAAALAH

As for `Cc1ccc(-c2ccc3c(ccc4sc5c(c43)NC[C@@H](C)NC5=O)n2)cn1`, in series [1] (Rattus norvegicus, Lewis), the median effective dose (ED50) was found to be 20 mg/kg. For the same compound, the ED80 in series [1] (rat, in vivo, po) stood at 50 mg/kg. In addition, the IC50 in series [2] is 1380 nM; in series [4], 76 nM; in series [5], 2090 nM; in [7], over 20000 nM; in series [8], 354 nM; in [9] it was 160 nM. Moreover, the half-maximal inhibitory concentration (IC50) is 3000 nM in [10] and over 25000 nM in [12]. Besides, in [3], the inhibition constant Ki stood at 3 nM. The area under the curve (AUC) in series [6] was found to be 117 µM·h. In [11], this compound had a half-life of 9.1 h. The compound also showed an AUC(0-inf) in [13] of 1.8 µM·h.

For orientation: ED50 means the dose at which the effect has come halfway, by size or by number of responders. As a reminder, the IC50 is the concentration at which inhibition is half-maximal. By Ki is commonly meant a dissociation constant, usually derived from enzyme kinetics or from competition with a known ligand. The term AUC denotes concentration integrated over time. Read a high AUC as more exposure. The half-life is how long it takes for the measured level to halve. Lower therefore signals rapid decline. Usually AUC(0-inf) stands for the area under the concentration-time curve extrapolated to infinity. A low value points to low exposure.
